Here are results for 5 compounds from ChEMBL document CHEMBL1140915, “Second-generation highly potent and selective inhibitors of the hepatitis C virus NS3 serine protease” (J Med Chem, 2009).

The nature of series [1]: Inhibition of HCV NS3 protease in absence of human serum. Further details: species or system Hepacivirus hominis. In outline: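 Continuous enzymatic assay using NS4A-tethered single-chain HCV NS3 serine protease, without human serum. Ki* is the equilibrium constant, which includes the reversible covalent ketone–serine bond. Compounds were tested as P1 diastereomer mixtures (2:1 to 1:2) that equilibrate rapidly under assay conditions.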

The test system of another series is Hepatitis C virus. The experiment in a line: Antiviral activity against HCV assessed as inhibition of virus replication by cell based assay in absence of human serum. The class given is functional, Hepacivirus hominis. The method, boiled down: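 Replicon-based cellular assay run without human serum. EC90 is the concentration that inhibits replicon replication by 90%. Compounds were tested as rapidly equilibrating P1 diastereomer mixtures.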

Series [2] can be described thus: Bioavailability in monkey at 3 mg/kg, po administered with 0.4% hydroxypropyl methylcellulose. The settings on record: rhesus monkey, in vivo. The class given is ADME, organism-based, Macaca mulatta.
Series [3] can be described thus: Selectivity for HCV NS3 protease over human neutrophil elastase. In outline: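 Compounds were also assayed against human neutrophil elastase. Selectivity is expressed as the HNE/HCV ratio of the two enzyme potencies.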
Series [4] is described as follows: AUC in rat at 10 mg/kg, po administered with 20% HPBCD. The class given is ADME, organism-based. Further details: dose 10 mg/kg, route oral. Particulars: plasma.
Series [5] in a line: AUC in monkey at 3 mg/kg, po administered with 0.4% hydroxypropyl methylcellulose. The class given is ADME, organism-based, Macaca mulatta. Further details: dose 3 mg/kg, route oral. Particulars: rhesus monkey, in vivo.
Series [6] is described as follows: AUC in dog at 3 mg/kg, po administered with 0.4% hydroxypropyl methylcellulose. The class given is ADME, organism-based, Canis lupus familiaris. More on the design: dose 3 mg/kg, route oral. The settings on record: in vivo.
A short description of series [7]: AUC in rat at 3 mg/kg, iv administered with 0.4% hydroxypropyl methylcellulose. The class given is ADME, organism-based. More on the design: dose 3 mg/kg, route intravenous. The settings on record: in vivo.
Series [8] is described as follows: AUC in monkey at 1 mg/kg, iv administered with 0.4% hydroxypropyl methylcellulose. The class given is ADME, organism-based, Macaca mulatta. Further details: dose 1 mg/kg, route intravenous. The settings on record: rhesus monkey, in vivo.
Series [9] is described as follows: AUC in dog at 2 mg/kg, iv administered with 0.4% hydroxypropyl methylcellulose. The class given is ADME, organism-based, Canis lupus familiaris. More on the design: dose 2 mg/kg, route intravenous. The settings on record: in vivo.
Series [10] in a line: Half life in rat at 3 mg/kg, iv administered with 0.4% hydroxypropyl methylcellulose. The class given is ADME, organism-based. Further details: dose 3 mg/kg, route intravenous. Particulars: in vivo.
Series [11] can be described thus: Half life in monkey at 1 mg/kg, iv administered with 0.4% hydroxypropyl methylcellulose. The class given is ADME, organism-based, Macaca mulatta. Further details: dose 1 mg/kg, route intravenous. Particulars: rhesus monkey, in vivo.
Series [12] is described as follows: Half life in dog at 2 mg/kg, iv administered with 0.4% hydroxypropyl methylcellulose. The class given is ADME, organism-based, Canis lupus familiaris. Further details: dose 2 mg/kg, route intravenous. Particulars: in vivo.
The nature of series [13]: Bioavailability in rat at 10 mg/kg, po administered with 0.4% hydroxypropyl methylcellulose. The class given is ADME, organism-based. Particulars: in vivo.
Series [14] can be described thus: Bioavailability in dog at 3 mg/kg, po administered with 0.4% hydroxypropyl methylcellulose. The class given is ADME, organism-based, Canis lupus familiaris. Particulars: in vivo.
Series [15] is described as follows: Drug level in rat liver after 6 hrs. The class given is ADME, tissue-based. The settings on record: read-out: Drug uptake. The method, boiled down: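 In rat, compound level in liver was measured 6 h after dosing in 0.4% MC and reported as ng/g tissue.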
Series [16] can be described thus: AUC in rat at 10 mg/kg, po administered with 0.4% hydroxypropyl methyl cellulose. The class given is ADME, organism-based. Further details: dose 10 mg/kg, route oral. Particulars: in vivo.

As a reminder, the Ki is the dissociation constant of the complex between target and ligand, obtained from inhibition or displacement. As usually defined, the EC90 is the concentration needed for an effect of 90%. As a reminder, the bioavailability is dose-corrected exposure relative to a reference, in per cent. As usually defined, the AUC is the area under the concentration-time curve, a measure of exposure. As a reminder, the half-life is how long it takes for the measured level to halve.

The compound `CC(C)(C)NC(=O)N[C@H](C(=O)N1C[C@H]2[C@@H]([C@H]1C(=O)NC(CC1CCC1)C(=O)C(N)=O)C2(C)C)C(C)(C)C` (some centres not stated) [BOCEPREVIR] returned an inhibition constant (Ki) in series [1] of 14 nM. For the same compound, in the series with Hepatitis C virus, the EC90 came to 350 nM. In addition, the bioavailability in [2] was determined as 4%.

Turning to `C=CCNC(=O)C(=O)C(CC1CC1)NC(=O)[C@@H]1[C@@H]2[C@H](CN1C(=O)[C@@H](NC(=O)NC(CN1C(=O)CC(C)(C)CC1=O)C(C)(C)C)C(C)(C)C)C2(C)C` (single isomer, unassigned), the inhibition constant (Ki) in [1] is 4 nM. The concentration for an effect of 90% (EC90) in the series with Hepatitis C virus turned out to be 30 nM. The Ratio in series [3] is 7100. In addition, the AUC was determined as 1.2 µM·h in series [4]; 0.1 µM·h in series [5]; 1.2 µM·h in series [6]; 1.6 µM·h in [7]; 0.7 µM·h in series [8]; 2.2 µM·h in [9]. The same compound registered an area under the curve (AUC) in series [16] of 0.9 µM·h. For the same compound, the figures for the half-life in series [10], in [11] and in series [12] were 7.4 h, 2.3 h and 2.7 h, respectively. Besides, the figures for the bioavailability in series [13], in series [2] and in series [14] were 22%, 4% and 35%, respectively. The concentration at 6 h in series [15] amounted to 1800 ng/g.

`C=CCNC(=O)C(=O)C(CCCC)NC(=O)[C@@H]1[C@@H]2[C@H](CN1C(=O)[C@@H](NC(=O)NC(CN1C(=O)CC(C)(C)CC1=O)C(C)(C)C)C1CCCCC1)C2(C)C` (single isomer, unassigned) gave an inhibition constant (Ki) in [1] of 2 nM. Further, in the series with Hepatitis C virus, the EC90 was 45 nM. Also, the Ratio in [3] was determined as 2400. This compound also returned an AUC in [4] of 0.45 µM·h.

The compound `C=CCNC(=O)C(=O)C(CCCC)NC(=O)[C@@H]1[C@@H]2[C@H](CN1C(=O)[C@@H](NC(=O)N[C@@H](CN1C(=O)CCCC1=O)C(C)(C)C)C(C)(C)C)C2(C)C` (some centres not stated) returned a Ki in series [1] of 8 nM. Moreover, the concentration for an effect of 90% (EC90) in the series with Hepatitis C virus was found to be 150 nM. The Ratio in series [3] was found to be 69000. In series [4], this compound came in with an exposure (AUC) of 0.44 µM·h.

As to `C=CCNC(=O)C(=O)C(CCCC)NC(=O)[C@@H]1[C@@H]2[C@H](CN1C(=O)[C@@H](NC(=O)NC(CN1C(=O)CN(C)CC1=O)C(C)(C)C)C(C)(C)C)C2(C)C` (single isomer, unassigned), affinity in series [1] was put at a Ki of 6 nM. In addition, the EC90 in the series with Hepatitis C virus came out at 40 nM. Besides, in series [3], the Ratio was determined as 9500. The exposure (AUC) in [4] was 0.36 µM·h.
